Data on 96 compounds can be found in ChEMBL document CHEMBL4513216, “Probing the Open Global Health Chemical Diversity Library for Multistage-Active Starting Points for Next-Generation Antimalarials” (ACS Infect Dis, 2020).

Structures are written as SMILES.

This data set in a line: Toxicity liver stage against HepG2, at 10uM. In kind it is cell-based. Further details: test concentration 10 uM, cell line HepG2-A16-CD81EGFP. The following applies: human, HepG2-A16-CD81EGFP cells; read-out: INHIBITION
A digest of the protocol: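 Uninfected HepG2-A16-CD81EGFP cells, 3 × 10^3 per well, 1536-well, plated on prespotted compound at 10 μM final, parasite-free screening media added to match infected plates; puromycin 10 μM positive, DMSO 0.5% negative; run in parallel with 48 h PbLuc assay at 37 °C, 5% CO2; viability by CellTiter-Glo luminescence, normalized to controls.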
As to `COc1ccc(Oc2ncccc2NC(=O)N2CCOC(C)C2)cc1` (stereo unspecified), the cytotoxicity at 10 µM amounted to 2.65%.

Consider `O=C(Nc1ccccc1)N1CCN(Cc2noc(C3CC3)n2)CC1`, for which the cytotoxicity at 10 µM came to 2.82%.

Consider `COc1cccc(C(=O)N2CCOC3(CCCN(C(C)=O)C3)C2)c1` (stereo unspecified), for which the cytotoxicity at 10 µM was -68.6%.

For the compound `Cc1cc(Cc2cccc(C(F)(F)F)c2)cc(C2CCCNC2)n1` (stereo unspecified), the cytotoxicity at 10 µM was -2.34%.

In the case of `O=C(CSC1=NS(=O)(=O)c2cc(F)ccc2N1)Nc1ccc(Cl)cc1`, the cytotoxicity at 10 µM worked out at 8.93%.

On to `Fc1cccc(O[C@@H]2C[C@H]3CN(Cc4ccccn4)CCN3C2)c1`, for which the cytotoxicity at 10 µM is -154%.

`CN1CCN(Cc2ccccc2Cl)CC12CCC(=O)N(CC1CC1)CC2` (stereo unspecified): the cytotoxicity at 10 µM is -3.94%.

As for `Cc1nc2c(cc1C(=O)Nc1ccccc1Cl)c(=O)n(C)c(=O)n2C`, the cytotoxicity at 10 µM is -5.06%.

Take `CCN(CC)C1CCN(C(=O)NCc2cccc(NC(C)=O)c2)C1` (stereo unspecified): the cytotoxicity at 10 µM amounted to 4.55%.

As to `CC(=O)N1CCOC2(CCCN(Cc3ccc(N(C)C)cc3)C2)C1` (stereo unspecified), the cytotoxicity at 10 µM is 0.603%.

As for `Fc1ccc(-c2nc(CN3CCOC(Cn4cccn4)C3)co2)cc1` (stereo unspecified), the cytotoxicity at 10 µM was -3.78%.

In the case of `CC(C)CN1CCCC1c1ccc(C(=O)Nc2cn(C)nn2)s1` (stereo unspecified), the cytotoxicity at 10 µM was -4.69%.

On to `O=C(NCC1CCCOC1)c1ccc(-c2cccs2)[nH]c1=O` (stereo unspecified), for which the cytotoxicity at 10 µM was -3.67%.

For `CN(CCc1ccncc1)CCc1nccs1`, the cytotoxicity at 10 µM amounted to 1.8%.

On to `COc1ccc(C(=O)N2CC[C@@]3(O)CCCC[C@H]3C2)cc1OC`, for which the cytotoxicity at 10 µM was -43.4%.

As for `CCNC(c1ccc(F)cc1)c1cccnc1` (stereo unspecified), the cytotoxicity at 10 µM stood at 2.73%.

With `COCC(=O)N1CC[C@@H]2O[C@@H](COCc3csc(C)n3)CC[C@@H]21`, the cytotoxicity at 10 µM was 3.24%.

As for `CC(C)(NC(=O)C1CCN(C2CCCCC2)CC1)c1nnc(N)s1`, the cytotoxicity at 10 µM stood at 6.17%.

For `Cc1n[nH]c(C)c1CCC(=O)N[C@@H]1CCC[C@@H](Oc2ccccc2)[C@@H]1O`, the cytotoxicity at 10 µM stood at 3.01%.

`CCN1Cc2nccn2CC(COCc2csc(C)n2)C1` (stereo unspecified): the cytotoxicity at 10 µM stood at 3.86%.

For the compound `CC(NC1(CNS(C)(=O)=O)CCCC1)c1ccccc1` (stereo unspecified), the cytotoxicity at 10 µM turned out to be 8.43%.

As to `Oc1ccc(N(CCc2ccccc2)CCn2cncn2)cc1`, the cytotoxicity at 10 µM was found to be 4.21%.

As for `CN(CCCOc1ccccc1Cl)C(=O)CN1CCNC1=O`, the cytotoxicity at 10 µM was -0.2%.

Take `CCCS(=O)(=O)N1CCC(c2ccc(OC)cc2)CC1`: the cytotoxicity at 10 µM turned out to be 2.02%.

With `COCCn1cc(NC(=O)N(CCC(N)=O)Cc2ccccc2)cn1`, the cytotoxicity at 10 µM is -4.72%.

As to `Cc1noc(C(C)C)c1C(=O)NCc1ccc2c(c1)OCCO2`, the cytotoxicity at 10 µM was 3.24%.

As for `c1cnc(N2CCC3(CCCN(Cc4ccncc4)C3)CC2)nc1`, the cytotoxicity at 10 µM is -91.6%.

As to `COc1ccc(C2CC(=O)Nc3c2cnn3C2CCCC2)cc1` (stereo unspecified), the cytotoxicity at 10 µM is -9.41%.

For `CN(C)c1ncc(-c2cccc(F)c2)c(C2CNCCO2)n1` (stereo unspecified), the cytotoxicity at 10 µM is -29.9%.

As for `CN(C[C@H]1CN2CC[C@H]1C[C@@H]2CNC(=O)c1ccco1)c1ccccc1`, the cytotoxicity at 10 µM is -0.947%.

Consider `COCC(O)CN1CCC(=O)N(Cc2ccco2)Cc2ccccc21` (stereo unspecified), for which the cytotoxicity at 10 µM is -5.62%.

As to `COCCn1nc(C(=O)N(C)Cc2cccnc2)ccc1=O`, the cytotoxicity at 10 µM was -144%.

Consider `COc1ccc(CNC(C)c2cnc3cc(C)nn3c2C)cc1` (stereo unspecified), for which the cytotoxicity at 10 µM was -4.86%.

Consider `O=C(NCC1CC1)C1=NOC2(CCN(Cc3ccc(Cl)c(F)c3)C2)C1` (stereo unspecified), for which the cytotoxicity at 10 µM is 13.5%.

On to `Cc1cc(NC(=O)NCC(c2ccccc2)N2CCOCC2)n(C)n1` (stereo unspecified), for which the cytotoxicity at 10 µM was -11%.

Consider `CCNC(=O)Cc1ccc(NC(=O)NC(CC)c2ccncc2)cc1` (stereo unspecified), for which the cytotoxicity at 10 µM was -3%.

For `CNC(=O)NC(=O)CCN1CCN(c2ccc(C(=O)OC)cc2)CC1C` (stereo unspecified), the cytotoxicity at 10 µM was -17.8%.

As for `Cc1cccc(S(=O)(=O)NCC2CCN(c3cnccn3)CC2)c1`, the cytotoxicity at 10 µM was 7.99%.

With `Cc1cc(S(C)(=O)=O)c(C)c(S(=O)(=O)N2CCN(C)CC2)c1`, the cytotoxicity at 10 µM stood at 11.7%.

For the compound `CC1CCN(CCCNC(=O)Nc2cc3c(cc2Br)OCCO3)CC1`, the cytotoxicity at 10 µM is -3.11%.

For the compound `CC1CN(CC(=O)NC2CCOCC2)CCN1Cc1nccn1C` (stereo unspecified), the cytotoxicity at 10 µM is -6.57%.

Take `Cc1cnn(CC2CCCN2C(=O)c2cccc(F)c2F)c1` (stereo unspecified): the cytotoxicity at 10 µM is -1.3%.

As for `CN(CC(=O)N1CCCCC1Cn1cccn1)Cc1ccccc1` (stereo unspecified), the cytotoxicity at 10 µM is -3.99%.

As to `Cc1cnn(CCC(=O)N2CCN(c3nc(C)cs3)CC2)c1`, the cytotoxicity at 10 µM was -11.9%.

As to `Cc1occc1C(=O)NCC1OCCc2cn(C)nc21` (stereo unspecified), the cytotoxicity at 10 µM came to 4.33%.

As for `CCN(Cc1ccccc1)C(=O)CCN1CC(O)C1`, the cytotoxicity at 10 µM amounted to 7.48%.

`COCCNC(=O)C[C@@H]1COC[C@H]2CN(C(=O)c3cnccn3)C[C@@H]12`: the cytotoxicity at 10 µM is -12.2%.

`CC(c1nc(C2CC2)no1)N1CCC(NS(=O)(=O)c2cccs2)CC1` (stereo unspecified): the cytotoxicity at 10 µM is 6.4%.

Consider `Cn1cnnc1CNC(=O)C1CCCN(Cc2ccccc2)C1` (stereo unspecified), for which the cytotoxicity at 10 µM was determined as 3.57%.

In the case of `COCCN1CCc2ncc(CN(C)C)n2CC1`, the cytotoxicity at 10 µM is -0.0807%.

On to `CC(C)CCNC(=O)Cc1cnc(-n2cccc2)s1`, for which the cytotoxicity at 10 µM is -2.49%.

As for `Cc1nccn1CCCn1cncc1-c1ccc2c(c1)CCC(C)N2C` (stereo unspecified), the cytotoxicity at 10 µM is -4.98%.

For `CC1c2ncc(Cn3cncn3)n2CCN1C(=O)N(C)C` (stereo unspecified), the cytotoxicity at 10 µM came out at 0.267%.

For `CCNc1ncc(-c2cc(-c3ccn(C)c3)nc(N)c2C#N)cn1`, the cytotoxicity at 10 µM turned out to be 7.14%.

Take `CCNC(=O)[C@@H]1C[C@@H](NC(=O)Cc2ccccn2)CN1CCCSC`: the cytotoxicity at 10 µM is -6.72%.

Regarding `CC(C)(C)c1nnc(CN(Cc2cccs2)CC2CCCO2)o1` (stereo unspecified), the cytotoxicity at 10 µM stood at 15.8%.

Consider `CN(C)C[C@@H]1CCC[C@@H]2CN(c3nccc(C(F)(F)F)n3)C[C@@H]21`, for which the cytotoxicity at 10 µM was -2.75%.

As for `CC[C@@]1(O)CCN(c2ncc(Cl)cc2F)C[C@H]1O`, the cytotoxicity at 10 µM is 2.38%.

`Cc1nc(N2CCCCC2)ncc1C(=O)N1CC(C)(C)[C@@](C)(O)C1`: the cytotoxicity at 10 µM came to 1.41%.

On to `COc1ccccc1CCNC(=O)C1CCC(Cn2cnnn2)CC1` (stereo unspecified), for which the cytotoxicity at 10 µM came to 1.61%.

`CC(C(=O)N(C)Cc1ccco1)n1cncn1` (stereo unspecified): the cytotoxicity at 10 µM was 4.4%.

As to `Cc1nc(CN(C)CC2CCCN2c2cccnn2)oc1C` (stereo unspecified), the cytotoxicity at 10 µM was -4.25%.

On to `Cc1noc(C)c1CN(C)c1nc(C2CCCC2)nc2c1cnn2C`, for which the cytotoxicity at 10 µM was determined as 22.2%.

Regarding `COCCN1C[C@@H]2[C@@H](OC)CCN(Cc3ccncc3)[C@@H]2C1`, the cytotoxicity at 10 µM amounted to 5.16%.

For `CCc1nccn1C1CCCN(C(=O)Cc2cn3ccccc3n2)C1` (stereo unspecified), the cytotoxicity at 10 µM is -2.72%.

In the case of `CC(C)c1nc(C(=O)N2CCCC(n3cncn3)C2)c[nH]1` (stereo unspecified), the cytotoxicity at 10 µM was -2.48%.

On to `CCCC(=O)N1CCN(CC(O)COCC)CC1` (stereo unspecified), for which the cytotoxicity at 10 µM is -20.6%.

Consider `CNS(=O)(=O)CC(=O)N(Cc1ccccc1)c1ccc(C)cc1`, for which the cytotoxicity at 10 µM was 2.53%.

Turning to `Cc1cc2c(=O)n3c(nc2s1)CCN(Cc1cncn1C)CC3`, the cytotoxicity at 10 µM was -14.2%.

Consider `O=C(C1CC1)N1CCN2C[C@H](c3ccccc3)[C@@H](CO)[C@H]2C1`, for which the cytotoxicity at 10 µM is 4.9%.

In the case of `O=c1n(CCNCc2ccc3ccccc3c2)nc2ccccn12`, the cytotoxicity at 10 µM came out at 18.6%.

As for `CC(C)[C@H](C)NC1CCN(c2ccc(-c3cscn3)cc2)CC1`, the cytotoxicity at 10 µM is -50.8%.

Consider `c1ccc(-c2nc(CN3CCCC(Cn4cncn4)C3)no2)cc1` (stereo unspecified), for which the cytotoxicity at 10 µM stood at 3.71%.

In the case of `CCN(CCNC(=O)C1CCN(C(C)=O)CC1)c1ccccc1C`, the cytotoxicity at 10 µM was -6.19%.

`C[C@@H]1C[C@H]2CN(C(=O)c3ccncn3)C[C@H]2O1`: the cytotoxicity at 10 µM was 0.748%.

Turning to `O=C(c1nc2c(o1)CN(CC1CCC1)C2)N1CCCC1`, the cytotoxicity at 10 µM is -131%.

Take `CCN1CC[C@@H]2OC[C@H](C(=O)NCc3cccs3)C[C@@H]2C1`: the cytotoxicity at 10 µM is -106%.

In the case of `Cc1cc(C)n(NC(=O)c2ccccc2F)c(=O)c1`, the cytotoxicity at 10 µM was -13.2%.

For `COc1ccc(CCN2C(=O)O[C@@H]3CN(C4CCSCC4)C[C@@H]32)cc1`, the cytotoxicity at 10 µM is 1.6%.

Regarding `O[C@@H]1C[C@@H](c2nc(-c3ccccc3)no2)N(Cc2ccncc2)C1`, the cytotoxicity at 10 µM turned out to be 2.77%.

With `CC1CCCCN1c1nc2c(c(=O)[nH]1)CCN(Cc1ccccn1)C2` (stereo unspecified), the cytotoxicity at 10 µM is -10.7%.

Consider `Cc1nc(C)n(C2CCCN(C(=O)CCOCC(C)C)C2)n1` (stereo unspecified), for which the cytotoxicity at 10 µM was -0.734%.

For `COC[C@@]12CCO[C@@H]1CCN(Cc1ccccc1OC)C2`, the cytotoxicity at 10 µM is -110%.

Regarding `Cc1cc(C)n(CC2CCCCN2CC(=O)NC2CCOCC2)n1` (stereo unspecified), the cytotoxicity at 10 µM is -9.01%.

In the case of `CC(C)NC(=O)NCc1ccnc(N(C)C)n1`, the cytotoxicity at 10 µM is -3.63%.

For `O=C(CN1CCCNC1=O)N(Cc1ccccc1)CC(F)F`, the cytotoxicity at 10 µM is 5.9%.

Turning to `CC(C)(C)c1nc(CC(=O)Nc2cnccc2O)cs1`, the cytotoxicity at 10 µM was 9.09%.

`CCn1cnnc1C1CCN(C(=O)c2ccc3cc[nH]c3c2)CC1`: the cytotoxicity at 10 µM stood at 5.16%.

For the compound `CN(Cc1cccc(C(N)=O)c1)Cc1nc2c(cnn2C)c(=O)[nH]1`, the cytotoxicity at 10 µM is -2.97%.

In the case of `CN1CCN(C)C2(CCN(Cc3ccc(C4CCCO4)s3)CC2)C1` (stereo unspecified), the cytotoxicity at 10 µM was -11.7%.

Regarding `COc1cc(CNCC2CNc3ccnn3C2)ccn1` (stereo unspecified), the cytotoxicity at 10 µM is -0.65%.

On to `Cc1nc(CN2CCCC(NCc3sccc3C)C2)no1` (stereo unspecified), for which the cytotoxicity at 10 µM is -2.85%.

Turning to `CCN1CCN(C(=O)COc2ccc(CN(C)S(C)(=O)=O)cc2)CC1`, the cytotoxicity at 10 µM was 3.3%.

As to `N#Cc1cccc(N2CCOC3(CNCCOC3)C2)n1` (stereo unspecified), the cytotoxicity at 10 µM came to 2.61%.

For the compound `CC(C)c1nc(CC(=O)N(C)Cc2ccc3c(c2)OCO3)cs1`, the cytotoxicity at 10 µM was -13.5%.

With `CC(=O)Nc1ccc(OCc2noc(C(=O)N3CCCC3)n2)cc1`, the cytotoxicity at 10 µM was -12.3%.
